Data reported in paper PMC3870591 (Human immunology, 2013).
Marks after values point to notes of the source that are not given here.

Experiments:
[1] = target: DRB1*11:01 (Homo sapiens, UniProt P01903+P01911, A100R/A169T/A87E/I96F/K41T/L162R/M171V/P40S/Q125H/Q178H/Q39Y/Q99D/R42S/S66Y/T262R/V115G/W38E); test: REVEAL MHC-peptide binding assay; settings: HLA DRB1*11:01; percentage of signal of positive control peptide
Summary of the method: (§1)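 Overlapping 15-mer peptides (3-residue offset) spanning brown shrimp tropomyosin (Q3Y8M6) were tested in the REVEAL assay. It detects peptide-stabilised, natively folded MHC class II complexes via a labeled antibody. Scores at 0 and 24 h are expressed as % of signal from an allele-specific known T-cell epitope positive control. An intermediate-affinity control peptide verified assay performance. A score of ≥10% counted as a good binder.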

[2] = target: DQA1*03:01; DQB1*03:02 (Homo sapiens, UniProt P01909+P01920, A209T/A45G/C70Q/D89A/DUP78-78/E183D/E77G/F237L/G63E/H199R/I129T/K197E/L178F/L74F/L98V/Q57E/Q76R/S185I/S97I/T217I/T49S/V73L/Y58L); test: REVEAL MHC-peptide binding assay; settings: HLA DQB1*03:02; percentage of signal of positive control peptide
Summary of the method: as §1

[3] = target: DRB1*15:01 (Homo sapiens, UniProt P01903+P01911); test: REVEAL MHC-peptide binding assay; settings: HLA DRB1*15:01; percentage of signal of positive control peptide
Summary of the method: as §1

[4] = target: DQA1*01:01; DQB1*05:01 (Homo sapiens, UniProt P01909+P01920, A157S/A45G/A70V/C70R/D89V/E106S/E118A/E183D/E77G/F83G/G63E/H151Q/H199R/H252R/H253Q/I129T/I235V/I88M/INS77G/K197Q/L107V/L117V/L119Y/L178F/L71W/L74F/L85Q/L91A/L98M/M46L/N214S/P87R/Q116E/Q256R/Q57E/Q76K/R102G/R240Q/R75S/R78G/S102Y/S185I/S41F/S97I/T103A/T109R/T121G/T122I/T172A/T86R/V148I/V68A/V73E/Y34C/Y58G/Y62H); test: REVEAL MHC-peptide binding assay; settings: HLA DQB1*05:01; percentage of signal of positive control peptide
Summary of the method: as §1

[5] = target: DRB1*13:01 (Homo sapiens, UniProt P01903+P01911, A100E/A169T/K41T/L162R/M171V/P40S/Q125H/Q178H/Q39Y/Q99D/R42S/S66N/T262R/W38E/Y61H); test: REVEAL MHC-peptide binding assay; settings: HLA DRB1*13:01; percentage of signal of positive control peptide
Summary of the method: as §1

[6] = target: DRB1*04:01 (Homo sapiens, UniProt P01903+P01911, A100K/A169T/F76Y/I96L/K127E/L162R/M171V/N62H/P40V/Q125Y/R42H/S133A/S149N/S66Y/V115G/V209L/W38E); test: REVEAL MHC-peptide binding assay; settings: HLA DRB1*04:01; percentage of signal of positive control peptide
Summary of the method: as §1

[7] = target: DRB1*03:01 (Homo sapiens, UniProt P01903+P01911, A100K/A102G/A103R/A169T/F55Y/I96L/K41T/L162R/M171V/P40S/Q125H/Q178H/Q39Y/R42S/S66N/T106N/T262R/W38E/Y61H); test: REVEAL MHC-peptide binding assay; settings: HLA DRB1*03:01; percentage of signal of positive control peptide
Summary of the method: as §1

[8] = target: DQA1*05:01; DQB1*02:01 (Homo sapiens, UniProt P01909+P01920, A45G/A70V/D89A/E106A/E77G/E98D/H199R/L107V/N214S/P84L/P87L/T103K/T109R/T172A/T60S/V78E/V99I/Y58L/Y62S/Y69I/Y79F); test: REVEAL MHC-peptide binding assay; settings: HLA DQB1*02:01; percentage of signal of positive control peptide
Summary of the method: as §1

[9] = target: DRB1*07:01 (Homo sapiens, UniProt P01903+P01911, A100R/A102G/A103Q/D57E/D86V/E43K/F76Y/K127E/L162R/M171V/P40G/Q125H/Q99D/R33Q/R42Y/R54Q/S133A/S66F/T210M/V115G/Y107V/Y59L/Y89S); test: REVEAL MHC-peptide binding assay; settings: HLA DRB1*07:01; percentage of signal of positive control peptide
Summary of the method: as §1

[10] = test system: MHC class II alleles; test: REVEAL MHC-peptide binding assay; parameters: species or system human; settings: % of the positive control; allele not given
Summary of the method: as §1

[11] = target: DRB1*09:01 (Homo sapiens, UniProt P01903+P01911, A100R/A103E/D57H/D86V/F55Y/F60I/F76Y/I96F/K127E/L162R/M171V/P40D/Q125H/Q99R/R33Q/R42F/S133A/S66N/T210M/V115G/W38K/Y107V/Y59G/Y89S); test: REVEAL MHC-peptide binding assay; settings: HLA DRB1*09:01; percentage of signal of positive control peptide
Summary of the method: as §1

[12] = target: DRB1*10:01 (Homo sapiens, UniProt P01903+P01911, A100R/A169T/D57E/F55L/F60V/F69Y/F76Y/I96L/L162R/M171V/P40V/Q260P/Q39E/Q99R/R195Q/R42F/S149N/S66Y/T210M/V115G/V67A/W38E/Y59R/Y61H); test: REVEAL MHC-peptide binding assay; settings: HLA DRB1*10:01; percentage of signal of positive control peptide
Summary of the method: as §1

[13] = test system: CD4 T cells; test: CFSE CD4 T cell proliferation assay; format: cell-based, human
[14] = test system: Peripheral blood mononuclear cells (PBMC); test: Tritiated thymidine proliferation assay; format: cell-based, human

Substance: 1: tropomyosin-derived 15-mer MDAIKKKMQAMKLEK [Peptide 1]
- Binding score [1]: 18.74%
- Binding score [2]: 35.20%
- Binding score [3]: 14.02%

Substance: 2: tropomyosin-derived 15-mer IKKKMQAMKLEKDNA [Peptide 2]
- Binding score [4]: 13.94%
- Binding score [5]: 26.06%

Substance: 3: tropomyosin-derived 15-mer KMQAMKLEKDNAMDR [Peptide 3]
- Binding score [6]: 23.52%

Substance: 4: tropomyosin-derived 15-mer AMKLEKDNAMDRADT [Peptide 4]
- Binding score [7]: 74.69%

Substance: 5: tropomyosin-derived 15-mer LEKDNAMDRADTLEQ [Peptide 5]
- Binding score [7]: 66.31%

Substance: 7: tropomyosin-derived 15-mer MDRADTLEQQNKEAN [Peptide 7]
- Binding score [6]: 22.16%

Substance: 8: tropomyosin-derived 15-mer ADTLEQQNKEANNRA [Peptide 8]
- Binding score [8]: 20.74%

Substance: 10: tropomyosin-derived 15-mer QNKEANNRAEKSEEE [Peptide 10]
- Binding score [8]: 25.17%

Substance: 13: tropomyosin-derived 15-mer EKSEEEVHNLQKRMQ [Peptide 13]
- Binding score [9]: 26.79%

Substance: 15: tropomyosin-derived 15-mer VHNLQKRMQQLENDL [Peptide 15]
- Binding score [1]: 11.01%

Substance: 18: tropomyosin-derived 15-mer QLENDLDQVQESLLK [Peptide 18]
- Binding score [6]: 9.10 ^a %
- Binding score (relative binding affinity) [10]: ≤ 10%

Substance: 21: tropomyosin-derived 15-mer QESLLKANIQLVEKD [Peptide 21]
- Binding score [11]: 8.32 ^a %

Substance: 24: tropomyosin-derived 15-mer QLVEKDKALSNAEGE [Peptide 24]
- Binding score [6]: 20.62%
- Binding score [7]: 45.59%

Substance: 29: tropomyosin-derived 15-mer VAALNRRIQLLEEDL [Peptide 29]
- Binding score [1]: 22.35%
- Binding score [5]: 19.31%

Substance: 34: tropomyosin-derived 15-mer ERSEERLNTATTKLA [Peptide 34]
- Binding score [4]: 22.67%

Substance: 36: tropomyosin-derived 15-mer LNTATTKLAEASQAA [Peptide 36]
- Binding score [6]: 43.87%

Substance: 43: tropomyosin-derived 15-mer RKVLENRSLSDEERM [Peptide 43]
- Binding score [4]: 7.11 ^a %
- Binding score (relative binding affinity) [10]: ≤ 10%

Substance: 49: tropomyosin-derived 15-mer ENQLKEARFLAEEAD [Peptide 49]
- Binding score [4]: 19.65%

Substance: 51: tropomyosin-derived 15-mer ARFLAEEADRKYDEV [Peptide 51]
- Binding score [6]: 11.06%
- Binding score [7]: 15.03%

Substance: 53: tropomyosin-derived 15-mer EADRKYDEVARKLAM [Peptide 53]
- Binding score [1]: 13.67%

Substance: 54: tropomyosin-derived 15-mer RKYDEVARKLAMVEA [Peptide 54]
- Binding score [2]: 7.98 ^a %

Substance: 57: tropomyosin-derived 15-mer LAMVEADLERAEERA [Peptide 57]
- Binding score [7]: 19.46%

Substance: 58: tropomyosin-derived 15-mer VEADLERAEERAETG [Peptide 58]
- Binding score [12]: 39.12%

Substance: 63: tropomyosin-derived 15-mer ESKIVELEEELRVVG [Peptide 63]
- Binding score [7]: 29.06%

Substance: 66: tropomyosin-derived 15-mer ELRVVGNNLKSLEVS [Peptide 66]
- Binding score [6]: 25.05%
- Binding score [8]: 24.15%

Substance: 74: tropomyosin-derived 15-mer AYKEQIKTLTNKLKA [Peptide 74]
- Binding score [4]: 14.73%
- Binding score [1]: 10.94%
- Binding score [2]: 19.28%
- Binding score [6]: 41.94%
- Binding score [9]: 74.20%

Substance: 76: tropomyosin-derived 15-mer KTLTNKLKAAEARAE [Peptide 76]
- Binding score [12]: 37.57%
- Binding score [11]: 89.92%

Substance: 80: tropomyosin-derived 15-mer RAEFAERSVQKLQKE [Peptide 80]
- Binding score [4]: 9.26 ^a %
- Binding score (relative binding affinity) [10]: ≤ 10%

Substance: Tetanus Toxoid
- CD4 T cell proliferation (CFSE) [13]: much greater level of CD4 T cell proliferation
- Proliferative T cell response by tritiated-thymidine incorporation [14]: much higher proliferative responses
